The source made the active and inactive calls. The calls are words filed in the database; no cut-off is given here.
Legend:
HL-60 [1] = test: Growth inhibition of human HL60 cells at 1 uM after 72 hrs by trypan blue exclusion assay; format: functional, cell-based
HL-60 [2] = test: Cytotoxicity against human HL60 cells after 72 hrs by trypan blue exclusion assay; format: functional, cell-based; conditions: HL-60, 72 h
Method in brief: (§1)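 HL-60 cells treated 72 h, then counted with trypan blue exclusion. IG50 is the concentration giving 50% inhibition of proliferation. IC50 is the concentration giving 50% loss of viability.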

HL-60 [3] = test: Inhibition of human HL60 cell proliferation after 72 hrs by trypan blue exclusion assay; format: functional; method in brief: as §1
HL-60 [4] = test: Cell cycle arrest in human HL60 cells assessed as accumulation at subG1 phase at 0.8 uM after 24 hrs using propidium iodide staining by flow cytometry; format: functional
Method in brief: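 HL-60 cells exposed 24 h; propidium iodide staining, then flow cytometry. The subG1 population is scored as apoptotic cells. Mean ± SD from three independent experiments.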

P388 [5] = test: Growth inhibition of adriamycin-resistant mouse P388 cells after 72 hrs by trypan blue exclusion assay; format: functional
P388 [6] = test: Growth inhibition of mouse P388 cells after 72 hrs by trypan blue exclusion assay; format: functional
HL-60 [7] = test: Induction of apoptosis in human HL60 cells assessed as occurrence of nuclear shrinkage, blebbing and apoptotic bodies at 0.2 uM after 24 hrs by acridine orange and ethidium bromide staining; format: functional
Method in brief: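 HL-60 cells exposed 12 h and 24 h, stained with acridine orange and ethidium bromide, and viewed by fluorescence microscopy. Cells showing nuclear shrinkage, blebbing or apoptotic bodies were scored apoptotic. Percentage taken from 300 cells counted. Mean ± SD of three independent experiments.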

HL-60 [8] = test: Induction of apoptosis in human HL60 cells assessed as DNA fragmentation at 0.8 uM after 24 hrs using ethidium bromide staining by DNA gel electrophoresis; format: functional, cell-based
Method in brief: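 HL-60 cells exposed 24 h. DNA resolved by gel electrophoresis and the fragmented DNA visualized by ethidium bromide staining.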

HL-60 [9] = test: Induction of apoptosis in human HL60 cells assessed as DNA fragmentation at 4 uM after 24 hrs using ethidium bromide staining by DNA gel electrophoresis; format: functional, cell-based
Method in brief: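 HL-60 cells treated 24 h; DNA fragmentation resolved by DNA gel electrophoresis and visualized after ethidium bromide staining.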

HL-60 [10] = test: Induction of apoptosis in human HL60 cells assessed as occurrence of nuclear shrinkage, blebbing and apoptotic bodies at 2 uM after 24 hrs by acridine orange and ethidium bromide staining; format: functional, cell-based
Method in brief: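 HL-60 cells treated 12 h and 24 h; stained with acridine orange and ethidium bromide, fluorescence microscopy; cells with nuclear shrinkage, blebbing or apoptotic bodies counted as apoptotic among 300 cells observed; percentage calculated. Three independent experiments, mean ± SD.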

HL-60 [11] = test: Cell cycle arrest in human HL60 cells assessed as accumulation at subG1 phase at 4 uM after 24 hrs using propidium iodide staining by flow cytometry; format: functional, cell-based
Method in brief: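 HL-60 cells exposed 24 h; propidium iodide staining, flow cytometry; apoptotic cells scored as sub-G1 fraction. Three independent experiments, mean ± SD.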

SMILES	growth inhibition (GI) (HL-60 [1])	IC50 (HL-60 [2]) [nM]	IG50 (HL-60 [3]) [µM]	other results
C[C@H]1[C@@H](OCCOc2ccc(C(=O)/C=C/c3ccc(Cl)cc3)cc2)O[C@@H]2O[C@]3(C)CC[C@H]4[C@H](C)CC[C@@H]1[C@@]24OO3	inactive	130	0.106	–
C[C@H]1[C@H](OC(=O)COc2ccc(C(=O)/C=C/c3ccc(Br)cc3)cc2)O[C@@H]2O[C@]3(C)CC[C@H]4[C@H](C)CC[C@@H]1[C@@]24OO3	inactive	636	0.314	–
C[C@H]1[C@@H](OCCOc2ccc(C(=O)/C=C/c3ccc4c(c3)OCO4)cc2)O[C@@H]2O[C@]3(C)CC[C@H]4[C@H](C)CC[C@@H]1[C@@]24OO3	inactive	89	0.059	Activity (HL-60 [4]): 80%; IG50 (P388 [5]): 0.178 µM; IG50 (P388 [6]): 0.096 µM; Activity (HL-60 [7]): 50%; Activity (HL-60 [8]): Active
CCOc1ccc(/C=C/C(=O)c2ccc(OCC(=O)O[C@@H]3O[C@@H]4O[C@]5(C)CC[C@H]6[C@H](C)CC[C@@H]([C@H]3C)[C@@]46OO5)cc2)cc1	inactive	734	0.286	–
CCOc1ccc(/C=C/C(=O)c2ccc(OCCO[C@H]3O[C@@H]4O[C@]5(C)CC[C@H]6[C@H](C)CC[C@@H]([C@H]3C)[C@@]46OO5)cc2)cc1	inactive	110	0.121	–
C[C@H]1[C@@H](O)O[C@@H]2O[C@@]3(C)CC[C@H]4[C@H](C)CC[C@@H]1[C@@]24OO3 [ARTENIMOL]	–	2900	0.73	Activity (HL-60 [9]): Active; Activity (HL-60 [10]): Active; Activity (P388 [5]): 1.51 µM; Activity (P388 [6]): 2.3 µM; Activity (HL-60 [11]): Active
O=C(/C=C/c1ccccc1)c1ccccc1	inactive	–	–	–
C[C@H]1[C@H](OC(=O)COc2ccc(C(=O)/C=C/c3ccc(Cl)cc3)cc2)O[C@@H]2O[C@]3(C)CC[C@H]4[C@H](C)CC[C@@H]1[C@@]24OO3	inactive	537	0.276	–
C[C@H]1[C@@H](OCCOc2ccc(C(=O)/C=C/c3ccccc3)cc2)O[C@@H]2O[C@]3(C)CC[C@H]4[C@H](C)CC[C@@H]1[C@@]24OO3	inactive	193	0.208	–
C[C@H]1[C@@H](OCCOc2ccc(C(=O)/C=C/c3ccccc3Cl)cc2)O[C@@H]2O[C@]3(C)CC[C@H]4[C@H](C)CC[C@@H]1[C@@]24OO3	inactive	136	0.119	–
COc1cccc2c1C(=O)c1c(O)c3c(c(O)c1C2=O)C[C@@](O)(C(=O)CO)C[C@@H]3O[C@H]1C[C@H](N)[C@H](O)[C@H](C)O1 [DOXORUBICIN]	–	–	–	IG50 (P388 [5]): 3.73 µM; IG50 (P388 [6]): 0.019 µM
COc1ccc(/C=C/C(=O)c2ccc(OCCO[C@H]3O[C@@H]4O[C@]5(C)CC[C@H]6[C@H](C)CC[C@@H]([C@H]3C)[C@@]46OO5)cc2)cc1OC	inactive	300	0.09	–
COc1cc(/C=C/C(=O)c2ccc(OCCO[C@H]3O[C@@H]4O[C@]5(C)CC[C@H]6[C@H](C)CC[C@@H]([C@H]3C)[C@@]46OO5)cc2)cc(OC)c1OC	inactive	219	0.07	–
COc1ccccc1/C=C/C(=O)c1ccc(OCCO[C@H]2O[C@@H]3O[C@]4(C)CC[C@H]5[C@H](C)CC[C@@H]([C@H]2C)[C@@]35OO4)cc1	inactive	134	0.165	–
COc1ccc(/C=C/C(=O)c2ccc(OCC(=O)O[C@@H]3O[C@@H]4O[C@]5(C)CC[C@H]6[C@H](C)CC[C@@H]([C@H]3C)[C@@]46OO5)cc2)cc1	inactive	394	0.174	–
COc1cccc(/C=C/C(=O)c2ccc(OCCO[C@H]3O[C@@H]4C[C@]5(C)CC[C@H]6[C@H](C)CC[C@@H]([C@H]3C)[C@@]46OO5)cc2)c1OC	inactive	194	0.079	–
COc1ccc(/C=C/C(=O)c2ccc(OCCO[C@H]3O[C@@H]4O[C@]5(C)CC[C@H]6[C@H](C)CC[C@@H]([C@H]3C)[C@@]46OO5)cc2)cc1	inactive	147	0.214	–
C[C@H]1[C@@H](OCCOc2ccc(C(=O)/C=C/c3ccc(Br)cc3)cc2)O[C@@H]2O[C@]3(C)CC[C@H]4[C@H](C)CC[C@@H]1[C@@]24OO3	inactive	80	0.04	Activity (HL-60 [4]): 80%; Activity (P388 [5]): 0.155 µM; Activity (P388 [6]): 0.098 µM; Activity (HL-60 [7]): 50%; Activity (HL-60 [8]): Active

Reference: ChEMBL document CHEMBL1152351, “Synthesis of a series of novel dihydroartemisinin derivatives containing a substituted chalcone with greater cytotoxic effects in leukemia cells” (Bioorg Med Chem Lett, 2009)
